Sampled rows, rich in hits. Any-hit rate of the full collection: about 2.4%.
LGR2 inh: Drosophila LGR2 receptor signaling inhibition; hit rate 0.35% among 380,000; inhibition, % at 9.99 µM; AID 720647; HEK293 LGR2, CRE-luciferase, bursicon-stimulated, 4 h;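 active = drop in luminescence signal, shown as inhibition above about 50% in the replicate tests, limit read from the data, passing the limit was not always enough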;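 also: agonist challenge used bursicon conditioned medium at about half maximal strength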
EWS-Fli inh: EWS/Fli transcriptional activity inhibition; AID 651661; hit rate 0.67% among 350,000; inhibition, % at 12.6 µM; A673 NR0B1-luciferase reporter, viability-normalised;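 active = mean inhibition of at least 50% after viability correction, with every replicate also passing that limit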;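 also: firefly luciferase signal divided by Alamar Blue viability fluorescence both relative to DMSO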
rRNA inh HTS: inhibits bacterial ribosomal RNA function over humanized ribosomes; hit rate 1.6% among 350,000; E. coli WT GFP vs humanized-ribosome RFP mutants, fluorescence, 24 h; stronger effect = lower value; DMSO median 0, no signal -100; AID 720706; GFP signal change (wild-type ribosome), % (no concentration beside the values);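 active = significant combined selectivity score with lowered wild-type GFP, culture density cut under 30%, mutant RFP and density less affected; inactive = any of these conditions unmet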
E-sel inducer: E-selectin induction on HUVECs. AID 686992. activation, % at 7.58 µM. HUVEC E-selectin immunofluorescence imaging; normalized: neutral wells 0, TNF-alpha wells 100. P16581. hit rate 0.37% among 260,000;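 active = mean E-selectin-positive cell signal at least 10% of the positive control, reached in at least 60% of replicates, without over 20% cell loss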
Target sequence (P16581 whole entry, looked up): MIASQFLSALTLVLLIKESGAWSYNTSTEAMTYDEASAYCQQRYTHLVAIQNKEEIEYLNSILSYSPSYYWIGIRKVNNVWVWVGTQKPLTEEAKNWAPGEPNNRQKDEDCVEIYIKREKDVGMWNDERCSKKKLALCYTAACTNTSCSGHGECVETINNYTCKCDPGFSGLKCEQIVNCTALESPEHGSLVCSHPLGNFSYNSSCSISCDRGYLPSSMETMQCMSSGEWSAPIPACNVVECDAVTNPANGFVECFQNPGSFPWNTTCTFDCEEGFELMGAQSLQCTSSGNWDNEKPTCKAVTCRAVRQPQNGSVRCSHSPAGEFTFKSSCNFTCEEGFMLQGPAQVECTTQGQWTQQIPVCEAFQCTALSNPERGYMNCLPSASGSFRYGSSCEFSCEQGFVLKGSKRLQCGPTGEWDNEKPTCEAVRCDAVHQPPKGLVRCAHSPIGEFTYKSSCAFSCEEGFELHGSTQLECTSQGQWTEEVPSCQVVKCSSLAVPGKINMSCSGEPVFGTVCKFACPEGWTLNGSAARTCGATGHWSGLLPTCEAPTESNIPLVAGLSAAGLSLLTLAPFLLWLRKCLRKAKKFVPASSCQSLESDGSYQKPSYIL
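material = human umbilical vein endothelial cells (HUVEC), E-selectin induction | quantity = 3,000 cells/well | medium = EGM-2 growth medium on 0.1% gelatin-coated wells | technique = immunofluorescence imaging | read-out basis = % PE-positive cells | control set = TNF-alpha positive control, DMSO neutral control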
The depositor's hits bear a star; / = no result shown.

SMILES | LGR2 inh | EWS-Fli inh | rRNA inh HTS | E-sel inducer
O=C(Nc1cccc(O)c1)c1cccc(C(=O)Nc2cccc(O)c2)c1 | -12.5 | -33.5 | -14.6 | 0.0
CC(C)(C)OC(=O)NOCC(=O)N(Cc1ccccc1)CC(O)COc1ccccc1 (stereo not given) | -14.6 | -2.8 | -18.1* | -0.1
O=C(Nc1ccc(OC(F)(F)F)cc1)Oc1ccccc1N1CCCCC1 | -1.6 | -10.4 | -49.5* | /
C[C@H]1CN([C@@H](C)CO)C(=O)c2cccc(NC(=O)c3cnccn3)c2O[C@H]1CN(C)S(=O)(=O)c1cccs1 | -11.6 | -6.7 | -1.8 | 0.0
CC(C)=CCC/C(C)=C/CNC(=O)C[C@H]1C[C@H](C(=O)N2CCOCC2)[C@@]2(C)c3[nH]c4ccc(Cl)cc4c3CCN2C1=O | 63.1* | 35.8 | 1.4 | 0.4
Cc1ccccc1-n1c(-c2ccc3ccccc3n2)n[nH]c1=S | -10.4 | 13.6 | -32.6* | -0.1
Cc1cccc(NC(=O)Cc2ccc(NC3=NC4CS(=O)(=O)CC4S3)cc2)c1 (stereo not given) | -6.6 | -9.4 | 2.8 | 5.2
O=C1N[C@@H](Cc2ccccc2)COCc2cn(nn2)CC[C@@H]1Cc1cccc(Cl)c1 | / | / | 0.8 | /
CCN(CC(=O)Nc1ccc(NC(C)=O)cc1)C(=O)/C=C/c1cn(-c2ccccc2)nc1-c1cccs1 | 23.2 | -31.0 | -18.1* | -1.1
CNC(=O)C[C@H]1CC[C@@H]2[C@@H](COc3ccc(NC(=O)c4cccc(F)c4)cc3C(=O)N2C)O1 | 2.2 | -4.0 | -2.2 | 0.1
Oc1ccc(Nc2nc(N3CCCC3)c3ccccc3n2)cc1 | 76.4* | / | -24.9 | /
Cc1cccc(-c2nnc(-c3ccc4ccccc4c3)o2)c1 | 52.4* | -21.2 | 1.2 | -0.3
Cc1cc(=O)n(C)c2ccccc12 | -22.4 | 4.8 | 10.3 | 5.3
Cc1noc(C)c1NC(=O)N(C)C[C@@H]1OCCCC[C@H](C)Oc2ccc(NC(=O)Nc3ccc4c(c3)OCO4)cc2C(=O)N([C@@H](C)CO)C[C@H]1C | -9.3 | 2.3 | 1.0 | 0.0
CCCO/N=C1/C(=O)N(c2ccccc2)c2ccccc21 | -22.3 | -3.0 | -37.9* | /
Fc1cccc(-c2cc3nc4c(c(NCc5ccco5)n3n2)CCCC4)c1 | -54.4 | -98.8 | -32.0* | /
CN1c2ccc(-c3cccc(C#N)c3)cc2[C@H]2[C@H](CCN2S(=O)(=O)c2ccc(F)cc2)[C@@H]1CO | 5.0 | 13.2 | -2.1 | -0.4
C[C@@H]1CN([C@H](C)CO)C(=O)c2cc(NC(=O)CCCCCC(=O)Nc3ccccc3N)ccc2O[C@H]1CN(C)C(=O)Nc1ccc2c(c1)OCO2 | -15.1 | 8.4 | 2.8 | 27.9*
CSc1nsc(SCc2ccc(Cl)cc2)n1 | -50.7 | 7.4 | -42.7* | /
Cc1noc(C)c1NC(=O)Nc1ccc2c(c1)C(=O)N([C@@H](C)CO)C[C@@H](C)[C@H](CN(C)C(=O)Nc1ccc(C(F)(F)F)cc1)O2 | 20.6 | -9.1 | -46.9 | 0.2
CCCNC(=O)N(C)C[C@H]1Oc2ncc(-c3ccncc3)cc2C(=O)N([C@@H](C)CO)C[C@H]1C | -0.3 | -17.1 | 4.8 | 0.2
COC(=O)c1cc(C(=O)OC)n(Cc2ccc(F)cc2)c1C | 18.6 | 7.3 | -40.5* | 1.4
COc1ccc(/C=C2\SC(=S)N(C(C(=O)O)c3ccccc3)C2=O)c(OC)c1 (stereo not given) | -0.3 | -20.1 | -47.4 | /
Cc1ccc(CSc2nnc3c(n2)OC2(Nc4ccccc4-3)C(=O)Nc3ccc(F)cc32)cc1 (stereo not given) | -3.9 | 27.3 | -14.8 | /
C=CC1c2cc(OC)c(OC)cc2CC(C)N1Cc1ccc(OC)cc1 (stereo not given) | / | 56.4* | / | /
SMILES | LGR2 inh | EWS-Fli inh | rRNA inh HTS | E-sel inducer
COc1ccc(S(=O)(=O)Nc2cccc3c2O[C@H](CN(C)Cc2ccncc2)[C@H](C)CN([C@H](C)CO)C3=O)cc1 | -4.0 | 13.3 | 2.0 | 0.7
O=C(COc1ccc2c(c1)OCO2)Nc1nccs1 | 60.5* | 13.7 | / | /
COc1cc(/C=c2\s/c(=C\C(=O)C(C)(C)C)[nH]c2=O)cc(OC)c1OC | 8.8 | 19.4 | -18.2* | /
COc1cccc(/C=C2\Oc3ccc(O)cc3C2=O)c1O | 66.5* | -3.9 | -2.2 | /
COC(=O)c1c(C)[nH]c(C(=O)/C=C/c2ccc(C)cc2)c1C | -44.0 | 91.2* | 2.9 | 1.3
CCN(CCO)c1ccc(N=Nc2cc(C)[nH]n2)cc1 | 91.9* | 63.6* | -21.1* | /
O=C(CNC(=O)c1ccc(F)cc1)N/N=C/c1cc(Br)ccc1OC(=O)/C=C/c1ccco1 | 2.2 | 19.0 | -27.8* | 5.4
Clc1ccc(-n2nnnc2-c2cnc3ccccc3c2-c2ccccc2)cc1 | / | 19.9 | -21.2* | /
O=C(Nc1nc(-c2ccccc2)cs1)c1ccccc1F | -59.4 | -108.3 | -19.6* | 1.5
C[C@H](CO)N1C[C@H](C)[C@@H](CN(C)Cc2ccccc2C(F)(F)F)OCc2ccccc2-c2ccccc2C1=O | / | 20.2 | / | /
C[C@H]1CN([C@@H](C)CO)C(=O)c2cc(NS(C)(=O)=O)ccc2O[C@H]1CN(C)Cc1ccc(Cl)c(Cl)c1 | 14.0 | -1.4 | -5.5 | -2.4
COC(=O)c1ccc2c(c1)C(C)(C)C(/C=C/c1ccccc1O)=[N+]2C | 56.2* | / | / | /
C[C@@H]1CN([C@@H](C)CO)C(=O)Cc2cc(NC(=O)c3ccncc3)ccc2O[C@@H]1CN(C)S(=O)(=O)c1cn(C)cn1 | -5.4 | 0.7 | 3.0 | 320.9*
COC(=O)c1ccc(CN2CC(=O)N3[C@@H](CO)[C@H](c4ccc(-c5ccccc5)cc4)[C@@H]3C2)cc1 | / | / | -2.9 | /
CCCNC(=O)C[C@@H]1CC[C@H]2[C@H](COc3ccc(NC(=O)Cc4ccccc4)cc3C(=O)N2C)O1 | -7.7 | 0.2 | -4.7 | -0.1
C[C@@H]1CN([C@H](C)CO)C(=O)c2cccc(NC(=O)c3ccncc3)c2O[C@H]1CN(C)S(=O)(=O)c1ccc(Cl)cc1 | / | -1.9 | 2.1 | /
O=C(NN1C(=O)C2C3C=CC([C@H]4CC34)[C@@H]2C1=O)c1ccc(Br)cc1 (stereo not given in full) | -9.7 | 5.5 | -9.5 | 0.3
CC(C)n1c(N2CCN(C(=O)Nc3ccc(Cl)cc3)CC2)nc2ccccc21 | -28.9 | 11.6 | -37.6 | -0.1
COc1ccc(C2/C=C\CN(C(=O)c3ccc(C)cc3)CC(=O)N2Cc2ccc(F)cc2)cc1 (stereo not given) | 4.4 | -3.9 | -32.7 | -0.1
Cc1ccc(N(CC(O)Cn2nc(C)cc2C)S(=O)(=O)c2ccc3ccccc3c2)cc1 (stereo not given) | 9.8 | 7.3 | -30.5* | -2.4
CNC(=O)OCc1nc(SSC(C)(C)C)n(C)c1COC(=O)NC | -5.1 | 66.7* | 9.7 | -0.8
CCOc1ccccc1NS(=O)(=O)c1ccc(-c2cnc(C3CC3)o2)cc1 | -20.7 | / | -37.9 | /
O=S(=O)(c1ccc(F)cc1)c1snnc1-c1ccccc1 | 57.7* | 40.2 | -31.4 | /
CO[C@@H]1CN(C)C(=O)c2cc(NC(=O)CC(F)(F)F)ccc2OC[C@H](C)N(C(C)=O)C[C@H]1C | -7.5 | / | 2.8 | 0.6
COc1ccc(NC(=S)NCc2ccc3c(c2)OCO3)cc1 | 14.1 | 64.7* | -6.0 | /
Cc1cccc2cc(CN(CC3CCCO3)S(=O)(=O)c3ccccc3)c(=O)[nH]c12 (stereo not given) | -0.3 | -4.6 | -24.3* | /
C[C@H](CO)N1C[C@H](C)[C@@H](CN(C)S(=O)(=O)c2ccc(Cl)cc2)Oc2ccc(NS(C)(=O)=O)cc2C1=O | -2.5 | -9.6 | -0.9 | 8.2
O=C(C1CCC1)N1CC[C@@H]2[C@@H](CO)Nc3ccc(C#Cc4cccc(F)c4)cc3[C@@H]21 | 14.3 | -5.4 | 0.1 | 6.6
O=C(/C=C/c1ccc(O)c([N+](=O)[O-])c1)c1ccc2ccccc2c1 | -18.0 | -47.1 | 2.6 | -0.3
